The term pIC50 denotes the IC50 on a negative log10 scale, so that one unit is a factor of ten. The inhibition is the percentage by which the read-out fell short of the control. For orientation: pKd means the Kd on a negative log10 scale, so that one unit is a factor of ten.

pIC50, pKd: −log10 of the molar value. Activity calls are given as the source filed them. The rule behind the calls is not given here.

This note sets out measurements from ChEMBL document CHEMBL2407016 (J Med Chem, 2013).

Assay [1] has as its target T1, 1-deoxy-D-xylulose 5-phosphate reductoisomerase (Mycobacterium tuberculosis, UniProt P9WNS1).
T1 sequence (P9WNS1 whole entry): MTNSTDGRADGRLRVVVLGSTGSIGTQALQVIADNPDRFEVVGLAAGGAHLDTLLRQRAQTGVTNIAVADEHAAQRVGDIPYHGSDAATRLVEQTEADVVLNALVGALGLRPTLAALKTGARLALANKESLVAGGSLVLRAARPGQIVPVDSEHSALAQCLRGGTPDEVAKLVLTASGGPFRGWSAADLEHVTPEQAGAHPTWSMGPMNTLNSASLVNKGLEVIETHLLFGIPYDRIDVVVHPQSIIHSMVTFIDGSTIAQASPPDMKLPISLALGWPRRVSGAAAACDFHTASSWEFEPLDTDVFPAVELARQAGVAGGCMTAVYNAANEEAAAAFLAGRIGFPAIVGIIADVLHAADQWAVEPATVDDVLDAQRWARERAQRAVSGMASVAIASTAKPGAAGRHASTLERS
As to the kind of experiment: Inhibition of Mycobacterium tuberculosis DXR using DXP as substrate measured every 5 secs for 250 secs in presence of NADPH. The procedure, abridged: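 MtDXR activity assay run with NADPH cofactor at 200 μM; IC50 taken from inhibition of enzyme activity.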

In assay [2] the test system is Mycobacterium tuberculosis. The assay can be described thus: Antibacterial activity against Mycobacterium tuberculosis H37Rv assessed as growth inhibition by Alamar blue assay. It is filed as functional, organism-based. A general note: The colour change of resazurin is a common sign of viable cells or microbes.
The next assay deals with Plasmodium falciparum. As to the kind of experiment: Antimalarial activity against Plasmodium falciparum 3D7 assessed as parasite growth inhibition after 18 hrs by SYBR Green-1 staining-based fluorescence assay. The format is functional, organism-based. To be noted: 3D7, 18 h.
In assay [3] the target is T2, 1-deoxy-D-xylulose 5-phosphate reductoisomerase (Mycobacterium tuberculosis) (UniProt P9WNS1).
T2 sequence (whole entry): T1 sequence (P9WNS1 whole entry)
The assay can be described thus: Inhibition of Mycobacterium tuberculosis DXR using DXP as substrate at 100 uM measured every 5 secs for 250 secs in presence of NADPH relative to control.

The target in assay [4] is T1, 1-deoxy-D-xylulose 5-phosphate reductoisomerase. The assay can be described thus: Binding affinity to Mycobacterium tuberculosis DXR assessed as dissociation constant by spectrofluorimetric analysis in presence of NADPH and MnCl2. The procedure, abridged: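 Purified MtDXR; binding followed by direct fluorescence from changes in the environment of the protein's six tryptophan residues.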

A short description of assay [5]: Inhibition of Escherichia coli DXR using DXP as substrate measured every 5 secs for 250 secs in presence of NADPH.
A short description of assay [6]: Inhibition of Plasmodium falciparum DXR using DXP as substrate measured every 5 secs for 250 secs in presence of NADPH.

`O=C(c1ccccc1Cc1cccs1)N(O)CCC(c1ccc(Cl)c(Cl)c1)P(=O)(O)O` (stereo not given): the negative-log IC50 (pIC50) is 5.15 in assay [1] and less than 5.00 with Plasmodium falciparum. In addition, the “growth inhibition (GI)” value in assay [2] was “inactive”. Further, the inhibition in assay [3] turned out to be 90%.
Consider `O=CN(O)CCC(c1ccc(Cl)c(Cl)c1)P(=O)(O)O` (stereo not given), for which, in assay [4], the pKd was 6.92.
In the case of `O=C(c1ccccc1C(F)(F)F)N(O)CCC(c1ccc(Cl)c(Cl)c1)P(=O)(O)O` (stereo not given), the pIC50 in assay [1] was 5.05. In addition, the “growth inhibition (GI)” value in assay [2] was “inactive”. For the same molecule, in assay [3], the inhibition was 70%.
Consider `Cc1ccccc1C(=O)N(O)CCC(c1ccc(Cl)c(Cl)c1)P(=O)(O)O` (stereo not given), for which the pIC50 in assay [1] was 6.08; in the assay on Plasmodium falciparum, less than 5.00. For the same molecule, in assay [2], the “growth inhibition (GI)” value was “inactive”. The inhibition in assay [3] worked out at 95%.
Consider `O=C(NCC(=O)N(O)CCCP(=O)(O)O)C1CC1`, for which the pIC50 in assay [1] was less than 3.70; in assay [5], 5.15; in assay [6] it was 5.48.
As for `O=C(c1cccnc1)N(O)CCCP(=O)(O)O`, in assay [1], the pIC50 was 5.80.
As for `CCC(=O)N(O)CCCP(=O)(O)O`, the pIC50 in assay [1] was 4.57.
The same measure, in the same setting: under `O=C(c1ccco1)N(O)CCCP(=O)(O)O` stands 4.31; under `O=C(c1ccc2ccccc2c1)N(O)CCCP(=O)(O)O`, 5.70.
Regarding `C[C@@H]1CC[C@H]2[C@@H](C)C(=O)O[C@@H]3O[C@@]4(C)CC[C@@H]1[C@]32OO4` [ARTEMISININ], the negative-log IC50 (pIC50) in the assay with Plasmodium falciparum was 8.30.
For `O=C(c1cccc(Cn2cncn2)c1)N(O)CCC(c1ccc(Cl)c(Cl)c1)P(=O)(O)O` (stereo not given), the pKd in assay [4] is 6.77. For the same molecule, the pIC50 in assay [1] was 6.85; in the assay with Plasmodium falciparum it was 6.41. Besides, the “growth inhibition (GI)” value in assay [2] is “inactive”. Besides, the inhibition in assay [3] worked out at 90%.
Regarding `CC(=O)N(O)CCCP(=O)(O)O` [FR-900098], the negative-log IC50 (pIC50) in assay [5] was 7.29; in assay [6] it was 7.74.
As to `O=C(c1ccccc1)N(O)CCCP(=O)(O)O`, the pIC50 in assay [1] is 5.70; in assay [5], 6.89; in assay [6] it was 7.21.
Regarding `O=C(c1ccccc1)N(O)CCC(c1ccc(Cl)c(Cl)c1)P(=O)(O)O` (stereo not given), the pKd in assay [4] was 6.68. The pIC50 in assay [1] was 6.49; in the assay on Plasmodium falciparum it was 7.40. In assay [2], the “growth inhibition (GI)” value was “inactive”. Moreover, the inhibition in assay [3] worked out at 100%.
For `O=CN(O)CCCP(=O)(O)O` [FOSMIDOMYCIN], the pIC50 in assay [5] is 7.30; in assay [6], 7.49.
Take `O=C(CCCOc1ccccc1)NCC(=O)N(O)CCCP(=O)(O)O`: the pIC50 in assay [1] was less than 3.70; in assay [5], 6.00; in assay [6] it was 6.40.
Consider `NC(=O)c1cncc(C(=O)N(O)CCCP(=O)(O)O)c1`, for which the pIC50 in assay [1] is 5.44.
For the molecule `O=C(c1ccccc1OC(F)(F)F)N(O)CCC(c1ccc(Cl)c(Cl)c1)P(=O)(O)O` (stereo not given), the pKd in assay [4] was 7.05. For the same molecule, the figures for the negative-log IC50 (pIC50) (in assay [1]; in the assay with Plasmodium falciparum) were 5.10 and less than 5.00, respectively. For the same molecule, the “growth inhibition (GI)” value in assay [2] is “inactive”. In assay [3], the inhibition came out at 90%.
As to `O=C(Cc1ccccc1)N(O)CCCP(=O)(O)O`, the pKd in assay [4] is 6.49. For the same molecule, the pIC50 in assay [1] is 4.17; in assay [5] it was 4.89.
With `O=C(c1ccccc1Nc1cccc(C(F)(F)F)c1)N(O)CCC(c1ccc(Cl)c(Cl)c1)P(=O)(O)O` (stereo not given), the negative logarithm of the Kd (pKd) in assay [4] was 7.05. The pIC50 in assay [1] was 4.72; in the assay on Plasmodium falciparum it was less than 5.00. The “growth inhibition (GI)” value in assay [2] was “inactive”. Further, in assay [3], the inhibition amounted to 80%.
On to `O=C(c1ccc(Cn2cncn2)cc1)N(O)CCC(c1ccc(Cl)c(Cl)c1)P(=O)(O)O` (stereo not given), for which the negative-log Kd (pKd) in assay [4] is 6.70. The pIC50 in assay [1] is 5.92; in the assay with Plasmodium falciparum it was 6.72. Further, the “growth inhibition (GI)” value in assay [2] was “inactive”. Besides, the inhibition in assay [3] was found to be 80%.
As for `CC(=O)N(O)CCC(c1ccc(Cl)c(Cl)c1)P(=O)(O)O` (stereo not given), in assay [4], the negative-log Kd (pKd) was 6.44.
As to `CC(=O)Oc1cccc(C(=O)N(O)CCC(c2ccc(Cl)c(Cl)c2)P(=O)(O)O)c1` (stereo not given), the pIC50 in assay [1] is less than 4.00; with Plasmodium falciparum it was 5.41. The “growth inhibition (GI)” value in assay [2] was “inactive”. For the same molecule, the inhibition in assay [3] was determined as 30%.
On to `O=C(c1ccccc1Cn1cncn1)N(O)CCC(c1ccc(Cl)c(Cl)c1)P(=O)(O)O` (stereo not given), for which, in assay [4], the pKd was 7.40. The pIC50 was 4.89 in assay [1] and less than 5.00 in the assay with Plasmodium falciparum. For the same molecule, the “growth inhibition (GI)” value in assay [2] was “inactive”. In assay [3], the inhibition is 70%.
For the molecule `O=C(c1ccccc1-c1ccccc1)N(O)CCC(c1ccc(Cl)c(Cl)c1)P(=O)(O)O` (stereo not given), the values for the negative-log IC50 (pIC50) (in assay [1]; in the assay on Plasmodium falciparum) were 4.68 and less than 5.00, respectively. Moreover, the “growth inhibition (GI)” value in assay [2] was “inactive”. Also, the inhibition in assay [3] is 60%.
As for `O=C(C1CC1)N(O)CCCP(=O)(O)O`, the pIC50 in assay [1] is 3.81; in assay [5], 5.35.
